Results: paper PMC4451255 (Bioorganic & medicinal chemistry, 2015)
Residue numbers refer to the chain shown, from its start.

How the values were obtained:
wild-type PTP1B [1] = experiment: FlAsH inhibition of purified PTP catalytic domain, pNPP assay; type: biochemical, human; details: purified enzyme 50 nM, 120-minute pre-incubation
Procedure, shortened: (§1)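 His6-tagged PTP catalytic domains (50 nM) are pre-incubated 120 min at 37 °C with test compound or DMSO (1% v/v). Activity is then assayed at 37 °C with pNPP at each enzyme's previously determined KM in 50 mM 3,3-dimethylglutarate pH 7.0, 1 mM EDTA, 50 mM NaCl. The reaction is quenched with NaOH and A405 read. Activity is normalized to DMSO-only control, triplicate, ≥3 independent experiments.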

wild-type PTP1B [2] = experiment: SDS/PAGE and fluorescence visualization of protein/FlAsH complexes; type: binding, human; details: 6 μM FlAsH, UV visualization
wild-type PTPH-1 [3] = experiment: FlAsH inhibition of purified PTP catalytic domain, pNPP assay; type: biochemical, human; details: purified enzyme 50 nM, one equivalent of FlAsH
Procedure, shortened: as §1

V368C Shp2 [4] = biological target: T1, V368C Shp2 (Homo sapiens, UniProt Q06124, V368C); experiment: SDS/PAGE and fluorescence visualization of protein/FlAsH complexes; type: binding; details: 6 μM FlAsH, 2 μg enzyme, UV visualization, band at approximately 37 kD
T1 sequence (Q06124 247-517 V368C limits assumed): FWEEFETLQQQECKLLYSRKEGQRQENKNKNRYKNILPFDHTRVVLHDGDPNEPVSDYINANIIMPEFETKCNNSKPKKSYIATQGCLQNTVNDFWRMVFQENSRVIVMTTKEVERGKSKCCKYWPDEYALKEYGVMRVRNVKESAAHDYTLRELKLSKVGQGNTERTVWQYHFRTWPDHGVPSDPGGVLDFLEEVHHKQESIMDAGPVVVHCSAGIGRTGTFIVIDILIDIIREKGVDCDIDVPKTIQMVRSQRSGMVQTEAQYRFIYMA

P87C PTP1B [5] = biological target: T2, P87C PTP1B (Homo sapiens, UniProt P18031, P87C); experiment: as above; type: binding; details: 6 μM FlAsH, UV visualization
T2 sequence (P18031 3-277 P87C limits assumed): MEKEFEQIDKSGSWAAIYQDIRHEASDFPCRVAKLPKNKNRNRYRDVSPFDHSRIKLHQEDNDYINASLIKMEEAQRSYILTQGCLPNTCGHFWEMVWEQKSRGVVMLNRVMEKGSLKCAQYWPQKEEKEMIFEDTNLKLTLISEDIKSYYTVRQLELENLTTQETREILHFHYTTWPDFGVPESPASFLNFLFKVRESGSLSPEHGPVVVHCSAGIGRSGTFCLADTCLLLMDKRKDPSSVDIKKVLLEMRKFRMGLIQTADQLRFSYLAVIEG

P2285C/Q2320C FAP-1 [6] = experiment: FlAsH inhibition of total PTP activity of crude E. coli lysates, pNPP; type: biochemical, human; details: whole-cell E. coli lysate
Procedure, shortened: (§2)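 Cells are lysed by French press (~2000 psi) in 50 mM Tris pH 7.8, 500 mM NaCl, 5 mM imidazole. Clarified lysate takes compound or DMSO (1%) for 120 min at 37 °C. Total pNPP activity is normalized to DMSO.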

P160C/V184C HePTP [7] = experiment: FlAsH inhibition of total PTP activity of crude E. coli lysates, pNPP; type: biochemical, human; details: whole-cell E. coli lysate
V368C Shp2 [8] = biological target: T1, V368C Shp2; experiment: Mass-spectrometry-based FlAsH-induced cysteine-protection assay; type: binding; details: 2.7 μM enzyme, 27 μM FlAsH, 50 mM iodoacetic acid, LC/MS/MS
Procedure, shortened: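 Enzyme (2.7 μM) is incubated 30 min with 27 μM test compound or DMSO in pH 7.0 dimethylglutarate/EDTA/1 mM TCEP. Free cysteines are carboxymethylated with 50 mM iodoacetic acid (30 min), quenched with 100 mM TCEP, precipitated and gel-separated, then trypsin-digested in gel. Nano-LC/MS/MS uses HCD. Peptide precursor intensity ratios (compound/DMSO) are normalized to the mean of non-cysteine peptide ratios.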

P87C PTP1B [9] = biological target: T2, P87C PTP1B; experiment: FlAsH inhibition of purified PTP catalytic domain, pNPP assay; type: biochemical; details: 500 nM FlAsH, continuous pNPP assay
Procedure, shortened: (§3)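 No pre-incubation. pNPP at the enzyme's KM is held with 500 nM test compound or DMSO (1%) in pH 7.0 PTP buffer at 37 °C, and reactions are started by adding His6-tagged catalytic domain (50 nM). A405 is monitored continuously at 37 °C. Rates over 1-min windows are normalized to DMSO control; three independent runs are averaged and fitted as single-variable exponential decay.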

V368C Shp2 [10] = biological target: T1, V368C Shp2; experiment: FlAsH inhibition of purified PTP catalytic domain, pNPP assay; type: biochemical
Procedure, shortened: (§4)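 Two set-ups, both using His6-tagged catalytic domain (50 nM) and pNPP in pH 7.0 3,3-dimethylglutarate buffer. In the first, enzyme is incubated with 125 nM test compound plus β-mercaptoethanol (0–1 mM), then activity is normalized to no-compound controls. In the second, there is no pre-incubation: pNPP at the enzyme's KM sits with a fixed compound level at 37 °C, enzyme starts the reaction, and A405 is followed continuously.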

wild-type Shp2 [11] = biological target: T3, wild-type Shp2 (Homo sapiens, UniProt Q06124); experiment: SDS/PAGE and fluorescence visualization of protein/FlAsH complexes; type: binding; details: 6 μM FlAsH, 2 μg enzyme, UV visualization
T3 sequence (Q06124 247-517 limits assumed): T1 sequence (Q06124 247-517 V368C limits assumed) with C122V

P2285C/Q2320C FAP-1 [12] = experiment: FlAsH inhibition of purified PTP catalytic domain, pNPP assay; type: biochemical, human; details: purified enzyme 50 nM, one equivalent of FlAsH
Procedure, shortened: as §1

wild-type FAP-1 [13] = experiment: as above; type: biochemical, human; details: purified enzyme 50 nM, one equivalent of FlAsH
Procedure, shortened: as §1

wild-type Shp2 [14] = biological target: T3, wild-type Shp2; experiment: FlAsH inhibition of purified PTP catalytic domain, pNPP assay; type: biochemical
Procedure, shortened: as §4

wild-type HePTP [15] = experiment: FlAsH inhibition of purified PTP catalytic domain, pNPP assay; type: biochemical, human; details: purified enzyme 50 nM, one equivalent of FlAsH
Procedure, shortened: as §1

wild-type PTPH-1 [16] = experiment: FlAsH inhibition of total PTP activity of crude E. coli lysates, pNPP; type: biochemical, human; details: whole-cell E. coli lysate, FlAsH concentrations that strongly inhibit the mutant
Procedure, shortened: as §2

P720C/H755C PTPH-1 [17] = experiment: FlAsH inhibition of purified PTP catalytic domain, pNPP assay; type: biochemical, human; details: purified enzyme 50 nM, one equivalent of FlAsH
Procedure, shortened: as §1

P87C/A122C PTP1B [18] = biological target: T4, P87C/A122C PTP1B (Homo sapiens, UniProt P18031, A122C/P87C); experiment: SDS/PAGE and fluorescence visualization of protein/FlAsH complexes; type: binding; details: 6 μM FlAsH, UV visualization, band at 45 kD
T4 sequence (P18031 3-277 P87C/A122C limits assumed): T2 sequence (P18031 3-277 P87C limits assumed) with A120C

P87C/A122C PTP1B [19] = biological target: T4, P87C/A122C PTP1B; experiment: FlAsH inhibition of purified PTP catalytic domain, pNPP assay; type: biochemical; details: purified enzyme 50 nM, time-dependent
Procedure, shortened: as §3

wild-type FAP-1 [20] = experiment: FlAsH inhibition of total PTP activity of crude E. coli lysates, pNPP; type: biochemical, human; details: whole-cell E. coli lysate, FlAsH concentrations that strongly inhibit the mutant
Procedure, shortened: as §2

P720C/H755C PTPH-1 [21] = experiment: as above; type: biochemical, human; details: whole-cell E. coli lysate
Procedure, shortened: as §2

P160C/V184C HePTP [22] = experiment: FlAsH inhibition of purified PTP catalytic domain, pNPP assay; type: biochemical, human; details: purified enzyme 50 nM, one equivalent of FlAsH
wild-type HePTP [23] = experiment: FlAsH inhibition of total PTP activity of crude E. coli lysates, pNPP; type: biochemical, human; details: whole-cell E. coli lysate, FlAsH concentrations that strongly inhibit the mutant
Procedure, shortened: as §2

[24] = 500 nM FlAsH, continuous pNPP assay, no pre-incubation

SMILES: O=C(O)c1ccccc1-c1c2ccc(=O)c([As]3SCCS3)c-2oc2c([As]3SCCS3)c(O)ccc12 [FlAsH]
- effect of FlAsH on enzymatic activity (wild-type PTP1B [1]): unaffected
- fluorescent band of protein/FlAsH conjugate after SDS/PAGE (wild-type PTP1B [2]): fail to produce strongly fluorescent bands
- inhibition of phosphatase activity (wild-type PTPH-1 [3]): not significantly inhibited
- fluorescent band of protein/FlAsH conjugate after SDS/PAGE (V368C Shp2 [4]): strongly fluorescent band
- fluorescent band of protein/FlAsH conjugate after SDS/PAGE (P87C PTP1B [5]): fail to produce strongly fluorescent bands
- inhibition of total PTP activity of lysate (P2285C/Q2320C FAP-1 [6]): strongly inhibited
- inhibition of total PTP activity of lysate (P160C/V184C HePTP [7]): strongly inhibited
- protection of cysteines from modification by IAA (V368C Shp2 [8]): strongly protects C333, C367, and C368
- time for phosphatase activity to decrease to 50% of initial rate (P87C PTP1B [9]): approximately 10 minutes
- effect of β-mercaptoethanol on potency of FlAsH inhibition (V368C Shp2 [10]; 125 nM FlAsH, varying β-ME up to 8,000 times excess): no significant changes
- time to 50% activity (V368C Shp2 [10]; [24]): ~ 7 minutes
- fluorescent band of protein/FlAsH conjugate after SDS/PAGE (wild-type Shp2 [11]): not present
- inhibition of phosphatase activity (P2285C/Q2320C FAP-1 [12]): drastically reduced catalytic activity
- inhibition of phosphatase activity (wild-type FAP-1 [13]): not significantly inhibited
- effect of β-mercaptoethanol on FlAsH's inhibitory effects (wild-type Shp2 [14]; 125 nM FlAsH, varying β-ME): attenuates
- time to 50% activity (wild-type Shp2 [14]; [24]): ~ 11 minutes
- inhibition of phosphatase activity (wild-type HePTP [15]): not significantly inhibited
- inhibition of total PTP activity of lysate (wild-type PTPH-1 [16]): no effects
- inhibition of phosphatase activity (P720C/H755C PTPH-1 [17]): novel sensitivity to FlAsH
- fluorescent band of protein/FlAsH conjugate after SDS/PAGE (P87C/A122C PTP1B [18]): strongly fluorescent band
- inhibition by FlAsH (P87C/A122C PTP1B [19]): potently inhibited
- inhibition of total PTP activity of lysate (wild-type FAP-1 [20]): no effects
- inhibition of total PTP activity of lysate (P720C/H755C PTPH-1 [21]): strongly inhibited
- inhibition of phosphatase activity (P160C/V184C HePTP [22]): drastically reduced catalytic activity
- inhibition of total PTP activity of lysate (wild-type HePTP [23]): no effects
